Experimental findings from PubChem BioAssay are described below.

Values without a mark were called inactive.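 How the source made its calls: active means growth inhibition above a set limit, 3 SD over mean compound inhibition, in both replicates (cut at about 43% in these data); inconclusive means above the limit in only one replicate; inactive means at or below the limit in both replicates.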

This test is described as follows: S. cerevisiae growth inhibition in restrictive medium, OD615, pilot screen, restrictive growth control, yeast lifespan reduction project (AID 706).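 Further: modified DeaD lifespan yeast strain shifted to restrictive glucose medium.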 The note with it: OD615, 48 h, at 10 µM, hits give high values. Put shortly: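 System: Engineered S. cerevisiae DeaD strain | Buffer or medium: Glucose-based CSMM-D restrictive medium | Schedule: 4 h pre-incubation, 48 h exposure at 30 °C | Technique: Optical density at 615 nm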
With `O=C(Nc1ccc2c(c1)OCCO2)NC1CCCCC1`, the growth inhibition is 4.4%.

As for `c1ccc2c(c1)nc(NCCN1CCOCC1)c1nncn12`, the growth inhibition is -3.62%.

With `O=C(c1ccc(Br)cc1)N1CCN(S(=O)(=O)c2ccccc2)CC1`, the growth inhibition is 11.1%.

In the case of `C/C=C/Cn1c(SCCCc2ccccc2)nc2c1c(=O)[nH]c(=O)n2C`, the growth inhibition is 1.29%.

In the case of `O=c1c2ccccc2nc(SCc2nc(-c3ccccc3)no2)n1-c1ccc(F)cc1`, the growth inhibition is -3.72%.

As for `Cn1c(=O)c2c(nc3sccn32)n(C)c1=O`, the growth inhibition is -10.3%.

In the case of `CCCCOc1ccc(-c2ncc(Cl)cn2)cc1`, the growth inhibition is -12.5%.

Take `CCOC(=O)c1ccc(N2Cc3cc(C)c(C)cc3C2)cc1O`: the growth inhibition was -7.42%.

In the case of `O=C(CSc1nc(-c2ccco2)cc(C(F)(F)F)n1)NCCCn1ccnc1`, the growth inhibition is -15.7%.

For `COc1cccc(NC(=O)CSc2nnc(Cc3cccn3C)n2-c2ccc(F)cc2)c1`, the growth inhibition was 13.1%.

Regarding `CCOC(=O)c1ccc(-n2c(C)nc3c(cnn3-c3ccccc3C)c2=O)cc1`, the growth inhibition was 2.89%.

On to `CCOC(=O)C1=C(C)N(C)C(=O)NC1c1ccccc1OC` (configuration not stated), for which the growth inhibition was -3.44%.

As to `Cc1ccc(CSc2nc3c(c(=O)[nH]2)CCC3)cc1`, the growth inhibition is -26.7%.

For the compound `CCOC(=O)c1c(C)n(C)c2c(C)cc(O)c(OC(C)=O)c12`, the growth inhibition is -6.75%.

With `Cc1ccccc1NC(=O)C1CCCN(S(=O)(=O)c2cnc[nH]2)C1` (configuration not stated), the growth inhibition was 0.61%.

For `O=C(NCc1ccc(F)cc1)c1cc2ccccn2n1`, the growth inhibition was 3.24%.

`CCCNC(=O)C1CCN(S(=O)(=O)c2ccc3nc4c(c(C(=O)O)c3c2)CCCCC4)CC1`: the growth inhibition is -0.39%.
